Screening data deposited in PubChem by Sanford-Burnham Center for Chemical Genomics.
TNAP inh no acc – human TNAP enzyme inhibitors, primary screen, biochemical, luminescent, no phosphate acceptor, uHTS; hit rate 0.26% among 200,000; purified TNAP, CDP-star luminescence, 30 min; AID 1012, 2008; inhibition, % at 20 µM; Alkaline phosphatase, tissue-nonspecific isozyme (Homo sapiens), P05186;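 active = tissue-nonspecific alkaline phosphatase inhibition above about 50% at 20 µM in the single-dose screen, limit read from the data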;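 note: 0% = DMSO negative control and 100% = EDTA positive control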
Target sequence (P05186 whole entry, looked up): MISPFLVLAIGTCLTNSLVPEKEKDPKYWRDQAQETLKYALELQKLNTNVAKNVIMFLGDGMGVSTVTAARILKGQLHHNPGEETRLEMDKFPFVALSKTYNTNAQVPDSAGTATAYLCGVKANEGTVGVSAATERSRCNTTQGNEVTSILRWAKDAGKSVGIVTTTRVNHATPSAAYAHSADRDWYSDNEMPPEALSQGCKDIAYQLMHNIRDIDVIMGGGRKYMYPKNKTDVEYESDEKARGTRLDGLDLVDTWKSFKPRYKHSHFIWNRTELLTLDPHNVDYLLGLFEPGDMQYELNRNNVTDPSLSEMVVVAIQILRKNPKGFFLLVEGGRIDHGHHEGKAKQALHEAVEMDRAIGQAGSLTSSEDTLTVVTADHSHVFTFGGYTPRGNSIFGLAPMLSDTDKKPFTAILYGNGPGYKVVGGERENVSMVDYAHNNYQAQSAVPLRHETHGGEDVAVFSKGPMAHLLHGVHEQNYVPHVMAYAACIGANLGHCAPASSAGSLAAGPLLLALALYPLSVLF
TNAP act hi DEA – TNAP activators at high phosphate acceptor level, primary screen, biochemical, luminescence, uHTS. purified TNAP, CDP-star luminescence, 1 M DEA, 30 min; active compounds read high; 0 = EDTA background, 1 = DMSO-only activity. activation factor at 20 µM. 200,000 tested, under 10 active;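 active = activation factor at least 2 at 20 µM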
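Control set: EDTA negative control, DMSO positive control / Assay system: human TNAP / Quantity: TNAP 1/800 final / Evaluation: TNAP activation factor scaled between EDTA and DMSO control wells / Measured by: luminescent substrate turnover signal / Compound dosing: one dose, 20 µM / Times: 30 min enzyme reaction at room temperature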
PMI activator – activators of human PMI, primary screen, biochemical, fluorescence intensity, near-Km mannose 6-phosphate. Mannose-6-phosphate isomerase (Homo sapiens), P34949. purified human PMI, coupled resazurin fluorescence, 20 min; active compounds read high; 1 = vehicle control, 0 substrate-free wells. hit rate 0.005% among 190,000. activation factor at 20 µM;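 active = activation factor of 2 or more at 20 µM, relative to plate controls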
PMI act satM6P – human PMI activators, high substrate, primary screen, biochemical, fluorescence intensity, near-saturating mannose 6-phosphate; Mannose-6-phosphate isomerase (Homo sapiens), P34949; coupled PMI enzyme assay, resazurin fluorescence, 20 min; active compounds read high; 1 = untreated enzyme, 0 = substrate-free blank; activation factor at 20 µM; hit rate 0.34% among 190,000;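 active = activation factor of 2 or more at 20 µM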
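test system = human PMI in coupled enzyme assay | medium = HEPES-buffered pH 7.4 with magnesium and detergent | also added = 1.0 mM mannose-6-phosphate substrate with 0.22 mM NADP+ | compound = 20 µM single dose | times = 20 min incubation at room temperature | measured by = resorufin fluorescence (Ex 544/Em 590 nm) from resazurin via diaphorase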
TNAP inh hi DEA – human TNAP enzyme inhibitors, primary screen, biochemical, luminescent, high phosphate acceptor level, uHTS; Alkaline phosphatase, tissue-nonspecific isozyme (Homo sapiens), P05186; purified TNAP, CDP-star luminescence, 1 M DEA; inhibition, % at 20 µM; hit rate 0.03% among 200,000;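 active = over 50% inhibition of tissue-nonspecific alkaline phosphatase at 20 µM in the single-dose screen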;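 note: plate controls were DMSO wells for no effect and EDTA-quenched wells as full inhibition for full effect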
An asterisk follows results filed as active; i = inactive. Sampled rows, rich in hits. Any-hit rate of the full collection: about 0.64%.

SMILES	TNAP inh no acc	TNAP act hi DEA	PMI activator	PMI act satM6P	TNAP inh hi DEA
CSCSC1=C(C#N)C(c2ccc(Cl)cc2)C(C(C)=O)=C(C)N1 (configuration not stated)	-7.9	1.1	1.5	2.1*	-5.1
Cc1ccc(C)[n+](CC(=O)c2ccc(-c3ccccc3)cc2)c1	-2.5	1	1.1	1	-1.4
CC1(C)Cc2c(oc3ncn4ncnc4c23)CO1	-14.1	1.1	1	1	-9.1
O=C1CC(/C=C/c2ccncc2)=Nc2ccccc2N1	-14.9	1.1	1.7	2.1*	-5.6
CCOC(=O)N1CCC(=NNS(=O)(=O)c2cccc([N+](=O)[O-])c2)CC1	-9.7	1.1	1.7	2.1*	-9.9
CCOC(=O)c1sc(NC(=O)CSc2n[nH]c(-c3ccccc3)n2)c(C#N)c1C	76.4*	1	0.5	0.8	3.4
O=C1NC2(CCCCC2)NN1c1ccccc1	-5.1	1	0.9	1	-0.8
Cc1ccc2cc3c(N)c(C(=O)N4CC(=O)Nc5ccccc54)sc3nc2c1	0.2	1	1.3	2.1*	-2.4
CCCCN1CN(S(=O)(=O)c2cccs2)c2nc3ccccc3nc21	-5.8	1	1.6	2.2*	1.5
O=[N+]([O-])c1cccc(N/N=C/c2cc([N+](=O)[O-])ccc2O)c1	12.8	0.8	1.1	1	15.5
CC(=O)Nc1ccccc1C(=O)C(=O)NCCc1ccccc1	-6.0	1	1	1	1.3
Cc1nc(SCC(=O)Nc2ccccn2)n[nH]1	-8.3	1	1	1	-2.0
CCN(CC)c1ccc(/C=C2\C(=O)c3ccc(C(=O)O)cc3C2=O)cc1	57.0*	0.6	0.8	0.7	39.0
O=C(C[n+]1ccc(C(=O)N/N=C/c2ccc(O)cc2)cc1)c1ccccc1	51.1*	1	1.1	1.3	0.4
CNC(=O)c1cc2cc(OC)ccc2oc1=O	-14.5	1	1.1	1.1	-1.5
CC(C)c1ccc(C(=O)CSc2n[nH]c(-c3ccncc3)n2)cc1	3.1	1	0.9	1	-4.6
CC(C)(C)c1nc2ccccc2c2nnc(SCC(=O)Nc3nccs3)n12	4.0	1	0.9	1	-2.1
CCc1nc2ccccc2n1CC1CC1(Cl)Cl (configuration not stated)	-3.9	1	1	0.9	-1.0
CCCCCN(C(=O)CN1CCC(Cc2ccccc2)CC1)c1c(N)n(CCCC)c(=O)[nH]c1=O	-59.2	1	1	1.1	-0.6
Cc1noc(NS(=O)(=O)c2ccc(NC(=O)CSc3n[nH]c(-c4ccccc4)n3)cc2)c1C	60.1*	0.9	1	0.9	8.1
CCC(=O)NNc1ccc(Br)cc1	-9.1	1	2*	2.8*	-2.8
c1ccc2sc(N3CCN(Cc4nnnn4CC4CCCO4)CC3)nc2c1 (configuration not stated)	-11.4	1	1.1	1.1	-3.8
Nc1ccc(Cc2ccc(N)c(O)c2)cc1O	57.0*	0.8	0.9	0.5	20.9
CC(C)CCN1CN(S(=O)(=O)c2cccs2)c2nc3ccccc3nc21	-4.5	1	1.5	1.9	1.5
CNC[C@H](O)c1cccc(O)c1	-5.6	1	1	1	2.7
Cc1ccc(S(=O)(=O)NC2CCOC(C)(C)C2)cc1 (configuration not stated)	-5.9	1	0.9	0.9	0.1
N#CC1=C(N)Oc2n[nH]c(-c3cccs3)c2C1C1CCCCC1 (configuration not stated)	22.6	1	0.9	1	-2.5
CCN1CCN(C(=O)NC(c2ccc(C)c(F)c2)C(Cl)Cl)CC1 (configuration not stated)	-22.2	1	1.1	1.1	-3.4
COc1cccc2c(SCC(=O)N/N=C/c3ccc(O)c(O)c3)cc(C)nc12	72.2*	0.9	0.6	1	11.4
